# The list is not random: actives were taken first. Their share in the collection is about 0.51%.
# Rce1 inhib – blocks yeast Ras-converting enzyme. Q03530. yeast membranes, quenched prenylated peptide cleavage fluorescence. calls only. hit rate 0.27% among 290,000;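 active = fall in fluorescence gain of 50% or more versus controls, with final raw signal at or below 3038400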;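 also: plate controls were neutral control wells for no effect and wells lacking membranes for full effect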
# Target sequence (Q03530 whole entry, looked up): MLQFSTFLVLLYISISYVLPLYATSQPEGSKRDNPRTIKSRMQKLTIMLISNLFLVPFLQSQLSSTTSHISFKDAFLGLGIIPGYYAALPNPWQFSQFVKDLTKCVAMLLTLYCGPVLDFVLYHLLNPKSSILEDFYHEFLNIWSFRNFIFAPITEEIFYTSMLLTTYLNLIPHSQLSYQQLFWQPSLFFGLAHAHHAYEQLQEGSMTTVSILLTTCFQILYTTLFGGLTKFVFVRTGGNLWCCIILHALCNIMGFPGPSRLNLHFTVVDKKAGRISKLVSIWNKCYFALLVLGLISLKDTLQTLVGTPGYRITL
# T cell modulator – T cell immune modulators affecting CD8 T cell-vesicle binding | 2C CD8+ T cell-vesicle binding, flow cytometry; active compounds read low | response (vesicle binding), % at 7 µM | hit rate 0.068% among 330,000 | AID 2052;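 active = response, share of CD8 T cells binding vesicles, and their 90th percentile fluorescence all below set limits, cut at about 80% in these data, passing the limit was not always enough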;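 also: values below 100% mean blocked vesicle binding to the CD8+ T cells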
#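 Assay system – 2C mouse CD8+ T cells · Also added – QL9-loaded Drosophila micro-vesicles · Timing – Cell–vesicle co-incubation 1.5 h at 37 °C, staining 20 min on ice · Signal – flow cytometry of vesicle-bound cells · Measure – percent CD8+ FL2 mean versus row control · Controls – Peptide-free naked vesicles (low) and QL9 vesicles with 0.7% DMSO vehicle (high)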
# PolyA inh – inhibitors of polyadenylation in S. cerevisiae | S. cerevisiae SKY197-pL101 polyadenylation reporter, beta-gal luminescence; efflux-impaired pdr1/pdr3 knockout yeast; score 100 = 6 SD above DMSO | activity score, % at 12 µM | hit rate 0.02% among 300,000 | AID 1875;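 active = lowest replicate activity score at least 50, where 100 means six control SD above control mean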;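 also: yeast exposed to compound for 9 h at 30 °C; higher score means more reporter readthrough which indicates perturbed polyadenylation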
# aDG glyco up – alpha-DG glycosylation activation; Pro5-aDG cells, alpha-DG glycosylation AlphaScreen (IIH6); 0% Pro5, 100% B10-LARGE cell signal; activation, % at 10 µM; hit rate 0.22% among 360,000; AID 624168;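 active = activation of at least 8% versus controls, or a plate z-score of at least 8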;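 also: Pro5 are CHO cells carrying HIG-tagged alpha-DG that lacks glycosylation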
# Active calls of the source: *; i = inactive; ? = inconclusive; / = no result given; + = active, no number.
SMILES,Rce1 inhib,T cell modulator,PolyA inh,aDG glyco up
O=C(CCSc1ccc(Cl)cc1)NC1CCCCC1,i,292,-7,0
O=S1(=O)CCN(C2CCCCCCC2)CC1,/,/,/,0
COc1cccc(CN2CC(C(=O)NCCC3=CCCCC3)CCC2=O)c1 (centres undefined),i,418,9,0
CCOC(=O)c1ccc(N2C(=O)c3n[nH]c(C)c3C2c2ccccn2)cc1 (centres undefined),i,447,?,4.6*
CCCS(=O)(=O)NC(=O)C1(C)CCN(C(=O)c2ccccc2F)C1 (centres undefined),/,/,/,0
CC(C)c1ccc(NC(=O)[C@H]2CSCN2C(=O)[C@@H]2CCC(=O)N2)cc1,i,522,-3,0
Cc1ncc(CO)c(CO)c1OCC(O)CN1CCN(c2ccc(F)cc2)CC1 (centres undefined),/,/,/,0
Cc1ccc(C(=O)c2c3ccc(C(F)(F)F)cc3nn2CCC(N)=O)cc1,+,160,8,0
COc1ccc(Cc2c(-c3ccc(Cl)cc3)nc3c(C)cc(Br)cn23)c(C)c1,/,/,/,0
COC(=O)CSc1nc(N)c2c3c(sc2n1)C(c1ccccc1)SC(c1ccccc1)C3 (centres undefined),+,231,-18,0
CCc1nc2ccc(C(=O)NCCCN3CCN(c4ccc(F)cc4)CC3)cc2nc1CC,i,17,3,0
CC(C)NCC(O)COCCOc1ccc(Br)cc1 (centres undefined),+,188,-5,0
Cc1ccc2nc(/C(C#N)=C\c3ccc([N+](=O)[O-])o3)[nH]c2c1,i,19,/,0
NS(=O)(=O)c1ccc(NC(=O)/C=C/c2cn(-c3ccccc3)nc2-c2cccc(Cl)c2)cc1,+,225,4,0
N#Cc1cc2ccccc2nc1SCC(=O)Nc1ccccc1N1CCOCC1,i,107,1,0
O=[N+]([O-])c1ccc2ncnc(N3CCN(Cc4ccc5c(c4)OCO5)CC3)c2c1,i,197,-10,1
COc1ccc(NC(=O)NC2CCCCCCC2)cc1,i,69*,-15,0
COc1ccc2cc(C(=O)C3CCCN(C(=O)CCc4cnn(C)c4)C3)ccc2c1 (centres undefined),+,188,7,1
COc1ccc(C2c3c(ncn(Cc4ccco4)c3=N)Oc3ccc4ccccc4c32)cc1 (centres undefined),i,302,-13,1
COc1cnc(-c2ccccn2)nc1NC(C)C,i,149,-26,7.1*
CCn1nc(C)c(CN2CCC(C(=O)Nc3cccc(-c4cccc(F)c4)c3)CC2)c1C,i,312,-11,8.0*
CCCCOC(=O)Nc1nc(C)c(C(=O)OCC)s1,+,308,-16,0
CC(C)[C@@H]1CC2=C(C(=O)OC(C)(C)O2)[C@H](CCc2ccccc2)O1,/,/,/,0
CCOC(=O)CN1C(=O)/C(=C/c2cccc(Br)c2)Oc2ccccc21,i,614,-6,0
CC(C)OCCCNc1ncnc2c1[nH]c1ccccc12,i,111,-2,5.4*
SMILES,Rce1 inhib,T cell modulator,PolyA inh,aDG glyco up
N#CC(Cc1cccs1)c1nc2ccccc2[nH]1 (centres undefined),/,/,/,0
COc1ccc2c(c1)c1nnc(SC)nc1n2C,i,417,96*,1
COc1c(C(=O)Nc2nccs2)ccc2ccccc12,i,263,-2,0
Cn1c(N)c(C(=O)CSc2nnc(C3CC3)n2-c2ccccc2)c(=O)n(C)c1=O,/,149,/,0
CCCOc1ccc(-c2c(C(=O)N/N=C/c3cccs3)nnn2-c2nonc2N)cc1,+,451,6,0
CCOP(=O)(c1ccccc1)c1nc(-c2ccccc2Cl)oc1N1CCCCC1 (centres undefined),+,233,-19,0
CCCCNC1=CC(=O)C(=O)c2ccccc21,i,419,-5,6.9*
c1ccc(CNc2nc(NCc3ccccc3)c3ccccc3n2)cc1,+,225,5,0
CC(C)C[C@H](NC(=O)c1nc[nH]c1C(=O)N1CCNCC1)C(=O)OCc1ccccc1,+,603,-7,0
CCc1ccc(S(=O)(=O)/N=C2\C=C(Nc3ccc(C(=O)O)cc3)C(=O)c3ccccc32)cc1,i,279,-2,0
Cc1nc2ccc(NC(=O)Cc3ccc4c(c3)OCCO4)cc2s1,i,130,84*,0

# Source: PubChem (several laboratories)
